Activity calls are given as the source filed them.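 Rule for the calls: active = inhibition of 35% or more of the parasite aminopeptidase activity in malaria cell lysate; inactive = inhibition below 35%.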
Target: Aminopeptidase N (Plasmodium falciparum (isolate 3D7)) (UniProt O96935)
Test: PfM1AAP inhibitors in parasite lysate, late-stage follow-up, cell lysate, fluorescence, malaria cell lysate, powder samples (AID 492976)
Details: P. falciparum lysate, H-Arg-NHMec fluorogenic substrate; at 5 µM; stronger effect = higher value
Method in brief: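 Assay system: P. falciparum cell lysate; input: malaria lysate at 10 µg/mL final; buffer or medium: Tris-HCl, pH 7.5; dosing: 5 µM, one dose; incubation: 10 min preincubation, 30 min reading; technique: kinetic NHMec fluorescence, ex 370 nm, em 460 nm, 60-s intervals; measure: % inhibition vs control wells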

Aminopeptidase N (Plasmodium falciparum (isolate 3D7)), sequence (O96935 whole entry, looked up): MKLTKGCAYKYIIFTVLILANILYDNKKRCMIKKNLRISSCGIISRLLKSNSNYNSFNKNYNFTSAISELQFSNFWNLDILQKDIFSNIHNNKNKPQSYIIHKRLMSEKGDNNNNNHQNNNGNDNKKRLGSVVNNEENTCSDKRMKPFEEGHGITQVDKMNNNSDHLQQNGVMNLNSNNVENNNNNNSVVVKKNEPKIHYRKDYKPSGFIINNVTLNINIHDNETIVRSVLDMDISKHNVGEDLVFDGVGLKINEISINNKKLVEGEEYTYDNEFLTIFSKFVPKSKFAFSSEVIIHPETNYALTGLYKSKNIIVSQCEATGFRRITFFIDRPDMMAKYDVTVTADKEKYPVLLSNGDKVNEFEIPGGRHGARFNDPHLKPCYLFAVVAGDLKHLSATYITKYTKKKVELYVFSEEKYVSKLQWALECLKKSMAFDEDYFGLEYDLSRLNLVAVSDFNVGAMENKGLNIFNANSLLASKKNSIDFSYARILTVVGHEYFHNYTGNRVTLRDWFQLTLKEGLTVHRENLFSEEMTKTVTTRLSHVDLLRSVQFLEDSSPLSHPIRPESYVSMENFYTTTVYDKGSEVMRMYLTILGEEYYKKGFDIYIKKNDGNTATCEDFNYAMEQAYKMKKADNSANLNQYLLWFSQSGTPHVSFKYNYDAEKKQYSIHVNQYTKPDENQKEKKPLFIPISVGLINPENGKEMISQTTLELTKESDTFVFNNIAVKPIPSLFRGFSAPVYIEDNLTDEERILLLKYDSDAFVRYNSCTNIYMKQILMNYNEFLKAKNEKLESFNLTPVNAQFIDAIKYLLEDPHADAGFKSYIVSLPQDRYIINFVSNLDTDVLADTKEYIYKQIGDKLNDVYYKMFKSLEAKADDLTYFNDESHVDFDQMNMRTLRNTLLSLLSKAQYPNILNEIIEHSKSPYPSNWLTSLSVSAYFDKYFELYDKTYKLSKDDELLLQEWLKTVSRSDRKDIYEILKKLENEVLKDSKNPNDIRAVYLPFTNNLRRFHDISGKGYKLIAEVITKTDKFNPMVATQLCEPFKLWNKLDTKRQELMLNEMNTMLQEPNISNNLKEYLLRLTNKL

Which inhibition does the source give for `O=C1/C(=C/c2cccs2)SC(=S)N1NS(=O)(=O)c1ccccc1` here?
The inhibition was 0% (inactive).

`O=C(O)CCC(=O)N1N=C(c2c(-c3ccccc3)c3cc(Cl)ccc3[nH]c2=O)CC1c1cccs1` (stereo not drawn) was tested. Which inhibition did it give?
Its inhibition is 3% (inactive).

For `O=C(NCc1cccc(F)c1)C1CCN(S(=O)(=O)Cc2ccccc2)CC1`, which inhibition is on record?
The inhibition was 35%.

For `COc1ccc(OC)c(/C=C2\SC(=S)N(C(C(=O)O)c3ccccc3)C2=O)c1` (stereo not drawn), which inhibition is on record?
The inhibition was 0% (inactive).

`COc1ccccc1-c1nc2ccccc2c(=O)n1NC(=O)c1cccs1` was tested. Which inhibition did it give?
The inhibition was 0% (inactive).

With `O=C(Nn1c(C2CCC2)nc2ccccc2c1=O)c1cccs1` as the compound, how does the inhibition read?
Its inhibition is 0% (inactive).

Which inhibition does the source give for `O=C(O)CCC(=O)N1N=C(c2c(-c3ccccc3)c3cc(Cl)ccc3[nH]c2=O)CC1c1ccco1` (stereo not drawn) here?
The inhibition was 2% (inactive).

`O=C(NCCC1=CCCCC1)C1CCN(S(=O)(=O)c2ccc(Br)s2)CC1` was tested. Which inhibition did it give?
The inhibition was 13% (inactive).

For `COc1ccc(C2CC(c3c(-c4ccccc4)c4cc(Cl)ccc4[nH]c3=O)=NN2C(=O)CCC(=O)O)cc1` (stereo not drawn), which inhibition is on record?
Its inhibition is 0% (inactive).

With `O=C1N=c2ccccc2=C1c1sc(=S)n(NC(=O)c2cccc(O)c2)c1O` as the compound, how does the inhibition read?
Its inhibition is 17% (inactive).

For `O=C(NCc1ccco1)C1CCCN(S(=O)(=O)c2cccc3nonc23)C1` (stereo not drawn), which inhibition is on record?
Its inhibition is 0% (inactive).

How did the inhibition turn out when `CC(=O)N1N=C(c2c(O)n(C)c(=O)n(C)c2=O)CC1c1ccccc1` (stereo not drawn) was run?
The inhibition was 0% (inactive).

For `O=C1N=c2ccccc2=C1c1sc(=S)n(NC(=O)c2ccccc2)c1O`, which inhibition is on record?
Its inhibition is 0% (inactive).

From PubChem BioAssay AID492976 (The Scripps Research Institute Molecular Screening Center, 2010)
